Results from the M2OR odorant receptor database.

Assays:
Conditions in all cases: stereoisomer not certain
[1] = molecular target: T1, UniProt Q8VG27
T1 sequence (whole entry): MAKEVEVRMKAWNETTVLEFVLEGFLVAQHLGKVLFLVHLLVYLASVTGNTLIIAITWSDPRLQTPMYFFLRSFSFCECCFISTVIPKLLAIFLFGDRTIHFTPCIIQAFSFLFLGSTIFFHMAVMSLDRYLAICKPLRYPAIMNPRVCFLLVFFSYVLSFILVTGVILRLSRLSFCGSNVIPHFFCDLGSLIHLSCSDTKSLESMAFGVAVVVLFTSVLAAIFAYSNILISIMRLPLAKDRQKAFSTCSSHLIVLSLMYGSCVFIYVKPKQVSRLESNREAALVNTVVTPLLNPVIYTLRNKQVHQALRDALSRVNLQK
Method in brief: (§1)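 Values were gathered from published papers (main text and supplementary material), with extra details requested from the original authors when needed, and checked for typos and inconsistencies. Each receptor–molecule pair is called responsive (active) if the original authors judged the measured signal statistically different from baseline, and non-responsive (inactive) otherwise. Assay methods varied by source, often transient mammalian cell-line luciferase assays. Recorded details include cell line, G-protein, co-transfected protein and tags.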

[2] = molecular target: T2, UniProt Q8VG53
T2 sequence (whole entry): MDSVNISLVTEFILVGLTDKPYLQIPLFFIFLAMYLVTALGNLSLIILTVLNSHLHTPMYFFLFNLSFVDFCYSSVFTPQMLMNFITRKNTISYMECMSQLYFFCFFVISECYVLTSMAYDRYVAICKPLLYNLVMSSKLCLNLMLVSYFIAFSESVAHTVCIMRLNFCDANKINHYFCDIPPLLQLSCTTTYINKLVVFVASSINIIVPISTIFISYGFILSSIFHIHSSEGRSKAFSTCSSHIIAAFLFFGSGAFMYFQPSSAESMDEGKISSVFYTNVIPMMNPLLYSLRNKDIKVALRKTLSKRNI
Method in brief: as §1

[3] = molecular target: T3, UniProt Q8VG64
T3 sequence (whole entry): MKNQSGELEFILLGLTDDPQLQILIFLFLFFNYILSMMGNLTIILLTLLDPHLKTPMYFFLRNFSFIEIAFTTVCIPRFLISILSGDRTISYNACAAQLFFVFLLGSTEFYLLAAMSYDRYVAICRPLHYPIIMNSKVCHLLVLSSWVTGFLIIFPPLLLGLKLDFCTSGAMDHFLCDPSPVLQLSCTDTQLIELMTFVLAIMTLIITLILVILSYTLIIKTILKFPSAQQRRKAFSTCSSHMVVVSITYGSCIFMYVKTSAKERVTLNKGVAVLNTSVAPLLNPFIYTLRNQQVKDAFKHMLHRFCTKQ
Method in brief: as §1

[4] = molecular target: T4, UniProt Q8VGB9
T4 sequence (whole entry): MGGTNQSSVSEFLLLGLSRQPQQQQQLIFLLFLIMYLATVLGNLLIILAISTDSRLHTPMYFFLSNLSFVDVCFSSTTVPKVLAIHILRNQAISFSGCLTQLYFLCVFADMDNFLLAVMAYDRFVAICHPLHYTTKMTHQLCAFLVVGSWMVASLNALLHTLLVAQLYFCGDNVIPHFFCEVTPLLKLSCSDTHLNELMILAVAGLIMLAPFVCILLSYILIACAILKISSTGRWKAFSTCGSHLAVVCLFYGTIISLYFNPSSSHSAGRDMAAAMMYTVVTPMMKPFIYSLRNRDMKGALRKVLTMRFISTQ
Method in brief: as §1

[5] = molecular target: UniProt Q8VG28
Method in brief: as §1

[6] = molecular target: T5, UniProt Q8VG49
T5 sequence (whole entry): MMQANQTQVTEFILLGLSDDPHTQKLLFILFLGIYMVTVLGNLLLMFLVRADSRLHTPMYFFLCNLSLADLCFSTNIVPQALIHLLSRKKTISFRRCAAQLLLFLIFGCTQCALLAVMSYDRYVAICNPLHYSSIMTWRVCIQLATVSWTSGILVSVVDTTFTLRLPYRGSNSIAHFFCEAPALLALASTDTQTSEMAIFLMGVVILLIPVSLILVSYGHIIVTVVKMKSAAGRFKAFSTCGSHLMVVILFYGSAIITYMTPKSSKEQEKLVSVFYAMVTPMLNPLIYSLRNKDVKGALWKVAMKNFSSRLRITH
Method in brief: as §1

[7] = molecular target: T6, UniProt Q8VG77
T6 sequence (whole entry): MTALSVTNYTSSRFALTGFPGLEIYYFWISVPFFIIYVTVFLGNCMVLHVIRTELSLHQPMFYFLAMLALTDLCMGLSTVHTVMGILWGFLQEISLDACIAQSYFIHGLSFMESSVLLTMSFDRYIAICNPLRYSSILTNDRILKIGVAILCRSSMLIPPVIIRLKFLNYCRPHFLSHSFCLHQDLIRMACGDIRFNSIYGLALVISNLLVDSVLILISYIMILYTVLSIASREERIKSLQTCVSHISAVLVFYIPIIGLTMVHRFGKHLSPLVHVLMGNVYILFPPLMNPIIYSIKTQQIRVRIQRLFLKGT
Method in brief: as §1

[8] = molecular target: T7, UniProt Q8VG96
T7 sequence (whole entry): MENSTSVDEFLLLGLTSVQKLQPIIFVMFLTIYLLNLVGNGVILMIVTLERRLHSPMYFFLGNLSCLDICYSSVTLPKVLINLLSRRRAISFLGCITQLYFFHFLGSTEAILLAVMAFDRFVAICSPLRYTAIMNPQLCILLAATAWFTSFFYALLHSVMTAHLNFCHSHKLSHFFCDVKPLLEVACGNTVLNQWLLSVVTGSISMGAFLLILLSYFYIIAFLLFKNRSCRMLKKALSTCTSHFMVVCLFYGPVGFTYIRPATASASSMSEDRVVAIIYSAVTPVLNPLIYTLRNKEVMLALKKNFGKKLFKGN
Method in brief: as §1

UniProt Q8VG28, sequence (Q8VG28 as listed by the source): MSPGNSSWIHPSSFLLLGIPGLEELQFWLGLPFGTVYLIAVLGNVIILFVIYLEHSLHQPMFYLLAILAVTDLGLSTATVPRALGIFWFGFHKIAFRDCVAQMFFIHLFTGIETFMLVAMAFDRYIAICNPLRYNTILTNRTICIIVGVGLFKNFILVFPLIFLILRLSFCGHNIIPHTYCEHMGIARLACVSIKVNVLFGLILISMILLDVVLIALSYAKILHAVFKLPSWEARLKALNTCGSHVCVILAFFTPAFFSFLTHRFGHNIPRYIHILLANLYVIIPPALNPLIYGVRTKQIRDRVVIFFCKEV

CC(CC=O)CCCC(C)(C)O (stereo not drawn)
odorant receptor agonist call [1]: inactive
odorant receptor agonist call [2]: inactive
odorant receptor agonist call [3]: inactive
odorant receptor agonist call [4]: inactive

CCCCCCCCCCCO
odorant receptor agonist call [1]: inactive
odorant receptor agonist call [2]: inactive
odorant receptor agonist call [3]: inactive
odorant receptor agonist call [4]: inactive

O=C(O)CCCCCC(=O)O
odorant receptor agonist call [5]: inactive

CCCCCCCCC=CC=O
odorant receptor agonist call [1]: inactive
odorant receptor agonist call [2]: inactive
odorant receptor agonist call [3]: inactive
odorant receptor agonist call [4]: inactive

CCCCCCCOC(=O)C(C)C
odorant receptor agonist call [1]: inactive
odorant receptor agonist call [2]: inactive
odorant receptor agonist call [3]: inactive
odorant receptor agonist call [4]: inactive

CSSCc1ccco1
odorant receptor agonist call [1]: active
odorant receptor agonist call [2]: inactive
odorant receptor agonist call [3]: inactive
odorant receptor agonist call [4]: inactive

CCCCCC=CCCC=O
odorant receptor agonist call [1]: inactive
odorant receptor agonist call [2]: inactive
odorant receptor agonist call [3]: inactive
odorant receptor agonist call [4]: inactive

CCCCCCCC(=O)[O-].[H+]
odorant receptor agonist call [5]: active
odorant receptor agonist call [6]: inactive
odorant receptor agonist call [7]: inactive
odorant receptor agonist call [8]: inactive

CCC(C(=O)O)c1ccccc1 (stereo not drawn)
odorant receptor agonist call [6]: inactive
odorant receptor agonist call [7]: inactive
odorant receptor agonist call [8]: inactive

O=C(O)CCCCBr
odorant receptor agonist call [5]: inactive

CCCCOC(=O)C(C)OC(=O)CCC (stereo not drawn)
odorant receptor agonist call [6]: inactive
odorant receptor agonist call [7]: inactive
odorant receptor agonist call [8]: inactive

CC(C)CS
odorant receptor agonist call [1]: inactive
odorant receptor agonist call [2]: inactive
odorant receptor agonist call [3]: inactive
odorant receptor agonist call [4]: inactive

C=C(C)C1CCC2(C)OC2C1 (stereo not drawn)
odorant receptor agonist call [1]: inactive
odorant receptor agonist call [2]: inactive
odorant receptor agonist call [3]: inactive
odorant receptor agonist call [4]: inactive

Cc1ccccc1OC(=O)C(C)C
odorant receptor agonist call [1]: inactive
odorant receptor agonist call [2]: inactive
odorant receptor agonist call [3]: inactive
odorant receptor agonist call [4]: inactive

CCCCCO
odorant receptor agonist call [5]: inactive
odorant receptor agonist call [6]: inactive
odorant receptor agonist call [7]: inactive
odorant receptor agonist call [8]: inactive

O=C([O-])CCCCC(=O)[O-].[H+].[H+]
odorant receptor agonist call [5]: inactive
